Results from ChEMBL document CHEMBL4715912, “Discovery of a novel series of indolinylpyrimidine-based GPR119 agonists: Elimination of ether-a-go-go-related gene liability using a hydrogen bond acceptor-focused approach” (Bioorg Med Chem, 2021).
Activity calls are given as the source filed them. No cut-off for these calls is given here.

What was measured:
Rattus norvegicus [1] = experiment: Antidiabetic activity in po dosed N-STZ 1.5 rat assessed as reduction in glucose level pre-treated for 60 mins followed by 1.5 g/kg glucose treatment and measured up to 120 mins by OGTT; assay type: functional, organism-based; conditions: dose 1-3 mg/kg, time min <=180
In short: (§1)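 Male N-STZ1.5 rats, 25–30 weeks old, fasted overnight, dosed orally with compound or 0.5% methylcellulose vehicle; 60 min later oral glucose load 1.5 g/kg. Tail-vein blood taken pre-dose, at 0, 10, 30, 60 and 120 min; plasma glucose by autoanalyzer, insulin by radioimmunoassay. AUC computed; mean ± SD, n = 6; one-tailed Williams' test.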

Rattus norvegicus [2] = experiment: Antidiabetic activity in N-STZ 1.5 rat assessed as increase in plasma insulin level at 1 to 3 mg/kg, po pre-treated for 60 mins followed by 1.5 g/kg glucose treatment and measured up to 120 mins by radioimmunoassay; assay type: functional, organism-based; conditions: dose 1-3 mg/kg, time min <=180; in short: as §1
Rattus norvegicus [3] = experiment: Antidiabetic activity in N-STZ 1.5 rat assessed as reduction in glucose level at 1 mg/kg, po pre-treated for 60 mins followed by 1.5 g/kg glucose treatment and measured up to 120 mins by OGTT; assay type: functional, organism-based; conditions: time min <=180; in short: as §1
[4] = MRT in rat at 1 mg/kg, po by LC/MS/MS analysis; assay type: ADME, organism-based; conditions: in vivo
In short: (§2)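 Cassette dosing, given by mouth at 1 mg/kg in 0.5% methylcellulose aqueous solution, with intravenous arm at 0.1 mg/kg, to non-fasted animals. Blood collected after dosing, plasma deproteinized and centrifuged, compound measured by LC/MS/MS.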

[5] = Oral bioavailability in rat at 1 mg/kg by LC/MS/MS analysis; assay type: ADME, organism-based; conditions: in vivo; in short: as §2
[6] = Volume of distribution at steady state in rat at 0.1 mg/kg, iv by LC/MS/MS analysis; assay type: ADME, organism-based; conditions: in vivo, read-out: Vdss
In short: (§3)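 Cassette intravenous dosing at 0.1 mg/kg to non-fasted animals. Plasma taken from blood samples, deproteinized and centrifuged, and compound levels in supernatant quantified by LC/MS/MS.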

[7] = Partition coefficient, logD between 1-octanol and pH 7.4 aqueous buffer by chromatographic analysis; assay type: physicochemical; conditions: 1-octanol/pH 7.4 aqueous buffer
In short: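 LogD at pH 7.4, octanol/aqueous buffer partition, estimated by a chromatographic method adapted from a published procedure.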

hERG (KCNH2) = hERG (KCNH2) (Homo sapiens, UniProt Q12809); experiment: Inhibition of human ERG expressed in CHO cells at 10 uM incubated for 5 mins by patch-clamp assay relative to control; assay type: cell-based; conditions: CHO cells expressing human ERG
In short: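 hERG-expressing CHO cells grown at 32 °C, recorded by population patch clamp after amphotericin B perforation; PBS with Ca/Mg outside, KCl/EGTA/HEPES pH 7.3 inside. Holding −80 mV, step to 40 mV 2 s, then −50 mV 2 s; peak tail current before and after 5 min compound exposure. Percent inhibition = 100 − post/pre × 100; mean ± SD, n = 4.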

[8] = Total clearance in rat at 0.1 mg/kg, iv by LC/MS/MS analysis; assay type: ADME, organism-based; conditions: in vivo; in short: as §3
[9] = Intrinsic clearance in human liver microsomes at 1 uM measured after 15 to 30 mins in presence of NADPH generating system by LC/MS/MS analysis; assay type: ADME, Microsome; conditions: time 15-30 min, read-out: CLH
In short: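 Human or rat liver microsomes at 0.2 mg/mL protein in 50 mM potassium phosphate pH 7.4 with 1 µM compound; reaction started with NADPH-generating system (5 mM MgCl2, 5 mM glucose-6-phosphate, 0.5 mM β-NADP+, 1.5 units/mL G6PDH). Stopped with acetonitrile at 15 and 30 min, parent by LC/MS/MS; rate from concentration–time slope, expressed as µL/min/mg.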

Sequence of hERG (KCNH2) (Q12809 whole entry): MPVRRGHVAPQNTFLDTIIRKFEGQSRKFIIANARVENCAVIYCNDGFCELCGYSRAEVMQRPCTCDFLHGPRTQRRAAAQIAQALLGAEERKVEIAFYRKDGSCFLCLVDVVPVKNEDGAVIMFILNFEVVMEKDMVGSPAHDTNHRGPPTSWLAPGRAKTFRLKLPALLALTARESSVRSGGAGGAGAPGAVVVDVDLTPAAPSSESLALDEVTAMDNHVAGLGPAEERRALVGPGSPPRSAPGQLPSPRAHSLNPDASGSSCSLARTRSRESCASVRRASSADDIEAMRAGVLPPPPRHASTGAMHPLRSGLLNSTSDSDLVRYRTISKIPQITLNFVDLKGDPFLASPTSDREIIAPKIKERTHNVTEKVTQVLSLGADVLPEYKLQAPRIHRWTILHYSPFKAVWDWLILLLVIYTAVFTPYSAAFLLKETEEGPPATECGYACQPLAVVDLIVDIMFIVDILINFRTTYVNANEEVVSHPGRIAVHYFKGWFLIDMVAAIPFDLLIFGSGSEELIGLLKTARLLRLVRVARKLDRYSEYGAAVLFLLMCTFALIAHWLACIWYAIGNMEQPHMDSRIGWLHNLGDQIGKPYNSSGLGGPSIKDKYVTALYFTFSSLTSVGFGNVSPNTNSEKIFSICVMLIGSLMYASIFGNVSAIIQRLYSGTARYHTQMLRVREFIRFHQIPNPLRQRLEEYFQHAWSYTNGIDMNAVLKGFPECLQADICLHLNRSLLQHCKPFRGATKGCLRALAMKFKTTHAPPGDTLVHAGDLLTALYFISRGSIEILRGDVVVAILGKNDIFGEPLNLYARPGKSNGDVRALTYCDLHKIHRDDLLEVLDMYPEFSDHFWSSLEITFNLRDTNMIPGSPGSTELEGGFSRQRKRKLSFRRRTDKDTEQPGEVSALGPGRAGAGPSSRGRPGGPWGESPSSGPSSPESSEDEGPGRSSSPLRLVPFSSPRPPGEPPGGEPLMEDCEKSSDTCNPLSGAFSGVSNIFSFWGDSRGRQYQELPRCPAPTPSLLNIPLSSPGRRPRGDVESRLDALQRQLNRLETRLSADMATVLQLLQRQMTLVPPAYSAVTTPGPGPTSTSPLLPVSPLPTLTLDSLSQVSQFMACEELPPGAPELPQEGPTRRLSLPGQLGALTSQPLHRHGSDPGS

## CC(C)c1noc(N2CCC(Oc3cc(N4CCc5cc(N6CCC[C@H](O)C6=O)ccc54)ncn3)CC2)n1
Rattus norvegicus [1]
  Activity: Dose-dependent effect
Rattus norvegicus [2]
  Activity: Active
Rattus norvegicus [3]
  Activity: Active
[4]
  MRT: 3.8 h
[5]
  bioavailability: 24%
[6]
  Vd: 0.332 L/kg
[7]
  logD: 3.3
hERG (KCNH2)
  inhibition at 5 min, 10 µM: 31%
[8]
  clearance: 2.47 mL/min/kg
[9]
  microsomal CLint at 1 µM: 9 µL/min/mg
